# ChEMBL document CHEMBL1149246, “Discovery of bicyclic thymidine analogues as selective and high-affinity inhibitors of Mycobacterium tuberculosis thymidine monophosphate kinase” (J Med Chem, 2004)
# The source made the active and inactive calls. No cut-off for these calls is given here.
# B1: Thymidylate kinase (Homo sapiens), P23919 (protein)
# chain: MAARRGALIVLEGVDRAGKSTQSRKLVEALCAAGHRAELLRFPERSTEIGKLLSSYLQKKSDVEDHSVHLLFSANRWEQVPLIKEKLSQGVTLVVDRYAFSGVAFTGAKENFSLDWCKQPDVGLPKPDLVLFLQLQLADAAKRGAFGHERYENGAFQERALRCFHQLMKDTTLNWKMVDASKSIEAVHEDIRVLSEDAIRTATEKPLGELWK
# Tests used:
# Thymidylate kinase [1] = target: T1, Thymidylate kinase (Mycobacterium tuberculosis, UniProt P9WKE1); assay: Inhibition of Mycobacterium tuberculosis TMPK by coupled spectrophotometric assay
# T1 sequence (P9WKE1 whole entry): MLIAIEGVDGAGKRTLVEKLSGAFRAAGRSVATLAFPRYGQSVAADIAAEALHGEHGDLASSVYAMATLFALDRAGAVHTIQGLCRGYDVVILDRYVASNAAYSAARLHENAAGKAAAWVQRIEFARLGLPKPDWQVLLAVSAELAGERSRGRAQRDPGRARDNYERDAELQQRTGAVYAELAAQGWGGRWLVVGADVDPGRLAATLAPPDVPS
# [2] = target: T2, Thymidylate kinase (Homo sapiens) (UniProt P23919); assay: Inhibition of human TMPK at 2 mM by coupled spectrophotometric assay
# T2 sequence (whole entry): B1 chain
# Procedure, shortened: (§1)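 Thymidylate kinase activity (M. tuberculosis or human enzyme) measured by coupled spectrophotometric assay at 334 nm, following NADH consumption. Medium: 50 mM Tris-HCl pH 7.4, 50 mM KCl, 2 mM MgCl2, 0.2 mM NADH, 1 mM phosphoenol pyruvate, 2 units each lactate dehydrogenase, pyruvate kinase and nucleoside diphosphate kinase. ATP fixed at 0.5 mM, dTMP at 0.05 mM; analogue 0.1–2.5 mM.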
# Thymidylate kinase [3] = target: T3, Thymidylate kinase (Homo sapiens, UniProt P23919); assay: (§2) Inhibition of human TMPK by coupled spectrophotometric assay; procedure, shortened: as §1
# T3 sequence (P23919 whole entry): B1 chain
# [4] = Selectivity index, Ki for human TMPK/Ki for Mycobacterium tuberculosis TMPK
# [5] = target: T4, Thymidylate kinase (Mycobacterium tuberculosis) (UniProt P9WKE1); assay: Inhibition of Mycobacterium tuberculosis TMPK at 1 mM by coupled spectrophotometric assay; procedure, shortened: as §1
# T4 sequence (whole entry): T1 sequence (P9WKE1 whole entry)
# [6] = compound: Cc1cn([C@H]2C[C@H](O)[C@@H](COP(=O)(O)O)O2)c(=O)[nH]c1=O; assay: as §2; procedure, shortened: as §1
Molecule,Ki (Thymidylate kinase [1]) [µM],Ki (Thymidylate kinase [3]) [µM],Ratio Ki [4],further results
Cc1cn([C@@H]2C[C@H](CN=[N+]=[N-])[C@@H](CO)O2)c(=O)[nH]c1=O,29,–,–,Activity [2]: inactive
Cc1cn([C@@H]2O[C@H](CO)[C@@H](CN)[C@H]2Cl)c(=O)[nH]c1=O,390,–,–,–
Cc1cn([C@H]2C[C@H](O)[C@@H](CO)O2)c(=O)[nH]c1=O [DOXRIBTIMINE],–,180,–,–
Cc1cn([C@@H]2O[C@H](CO)[C@@H](CN=[N+]=[N-])[C@H]2Cl)c(=O)[nH]c1=O,180,–,–,–
Cc1cn([C@H]2C[C@H](CN=[N+]=N)[C@@H](CO)O2)c(=O)[nH]c1=O,40,1040,26,–
Cc1cn([C@@H]2O[C@H](CO)[C@@H](CN)[C@H]2F)c(=O)[nH]c1=O,–,–,–,Activity [5]: inactive
Cc1cn([C@H]2C[C@H](CN)[C@@H](CO)O2)c(=O)[nH]c1=O,–,220,3.9,–
Cc1cn([C@@H]2O[C@H](CO)[C@H]3CNC(=S)O[C@H]32)c(=O)[nH]c1=O,3.5,700,200,–
Cc1cn([C@@H]2O[C@H](CO)[C@@H](CN=[N+]=[N-])[C@H]2F)c(=O)[nH]c1=O,165,–,–,–
Cc1cn([C@@H]2O[C@H](CF)[C@@H](CN=[N+]=[N-])[C@H]2F)c(=O)[nH]c1=O,80,–,–,–
Cc1cn([C@H]2C[C@H](O)[C@@H](COP(=O)(O)O)O2)c(=O)[nH]c1=O,–,–,–,Selectivity index [4]: 1.1
Cc1cn([C@@H]2O[C@H](CO)[C@H]3CNC(=O)O[C@H]32)c(=O)[nH]c1=O,13.5,1100,81.5,–
B1,–,–,–,Km [6]: 5 µM
